Consider 10 compounds from ChEMBL document CHEMBL2163220 (J Med Chem, 2012).

Assay [1] is described as follows: Cytotoxicity against human C4-2B cells incubated for 72 hrs by MTT assay. The assay is classed as functional, cell-based. Conditions: LNCaP C4-2B. The procedure, abridged:
(§1)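 MTT assay run across a panel of prostate cancer cell lines.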

The subject of assay [2] is CWR22R. Kind of assay: Cytotoxicity against human 22Rv1 cells incubated for 72 hrs by MTT assay. The assay is classed as functional, cell-based. Conditions: 22Rv1, 72 h. An outline of the steps:
as §1
Background: Tetrazolium assays rely on reduction of a dye to a coloured formazan, in cell work by metabolically active cells.

Assay [3] concerns PC-3. Kind of assay: Cytotoxicity against human PC3 cells incubated for 72 hrs by MTT assay. Conditions: PC-3, 72 h. The class given is functional, cell-based. The procedure, abridged:
as §1

Assay [4] deals with LNCaP. The experiment in a line: Cytotoxicity against human LNCAP cells incubated for 72 hrs by MTT assay. The class given is functional, cell-based. An outline of the steps:
as §1

For assay [5], the target named is T1, Androgen receptor (Homo sapiens) (UniProt P10275).
T1 sequence (whole entry): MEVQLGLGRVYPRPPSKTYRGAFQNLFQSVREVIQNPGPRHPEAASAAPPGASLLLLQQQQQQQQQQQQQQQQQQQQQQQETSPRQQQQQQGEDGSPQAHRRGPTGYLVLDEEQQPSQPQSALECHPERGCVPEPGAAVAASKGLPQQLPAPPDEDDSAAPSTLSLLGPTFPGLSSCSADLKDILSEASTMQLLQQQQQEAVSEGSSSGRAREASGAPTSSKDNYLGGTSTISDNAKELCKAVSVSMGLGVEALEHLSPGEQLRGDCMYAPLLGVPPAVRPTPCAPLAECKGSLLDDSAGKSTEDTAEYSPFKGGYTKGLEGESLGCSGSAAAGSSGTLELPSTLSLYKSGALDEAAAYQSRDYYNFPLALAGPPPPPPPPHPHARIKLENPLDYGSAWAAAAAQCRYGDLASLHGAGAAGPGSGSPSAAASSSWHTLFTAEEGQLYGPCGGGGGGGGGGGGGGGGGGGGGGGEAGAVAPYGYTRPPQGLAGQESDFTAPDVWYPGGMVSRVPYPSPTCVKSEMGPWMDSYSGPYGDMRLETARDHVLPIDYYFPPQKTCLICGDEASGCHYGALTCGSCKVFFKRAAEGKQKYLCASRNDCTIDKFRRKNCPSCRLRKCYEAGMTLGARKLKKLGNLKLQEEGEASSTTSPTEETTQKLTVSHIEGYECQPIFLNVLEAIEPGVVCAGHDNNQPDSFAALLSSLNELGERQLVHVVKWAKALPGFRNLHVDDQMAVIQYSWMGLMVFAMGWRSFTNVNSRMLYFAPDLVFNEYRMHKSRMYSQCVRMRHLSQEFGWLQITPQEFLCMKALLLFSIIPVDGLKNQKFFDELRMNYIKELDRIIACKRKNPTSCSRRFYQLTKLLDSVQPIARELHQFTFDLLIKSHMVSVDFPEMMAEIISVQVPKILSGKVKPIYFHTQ
Kind of assay: Antagonist activity at androgen receptor in human LNCaP cells assessed as reduction in DHT-induced PSA expression by luciferase reporter gene assay. The class given is functional, cell-based. An outline of the steps:
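LNCaP cells carrying a PSA-luc reporter were treated with compound at 1 and 2.5 μM in the presence of 1 nM DHT. Fold suppression was calculated relative to 1 nM DHT alone. Run in triplicate.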
In general terms: In a reporter assay the amount or activity of a reporter protein is the signal.

For assay [6], the system named is LNCaP. The experiment in a line: Induction of apoptosis in human LNCAP cells assessed as caspase-3 activation incubated for 24 hrs by Western blotting. The class given is functional, cell-based. The procedure, abridged:
(§2)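 LNCaP cells in complete medium were exposed to DMSO or compound at 1, 2.5 and 5 μM for 24 h. Western blot measured AR, maspin, caspase-3 activation and PARP cleavage, with β-actin as loading control.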
For orientation: Immunoblotting shows a protein as a band on a membrane.

Assay [7] deals with T1, Androgen receptor (Homo sapiens). The experiment in a line: Antagonist activity at androgen receptor in human PC3 cells assessed as increase in Maspin promoter activity at 2.5 uM by luciferase reporter gene assay. The class given is functional, cell-based. To be noted: PC-3. The procedure, abridged:
(§3)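 PC-3 cells were transfected with maspin-luc, with or without cotransfected AR. Cells were exposed to DMSO vehicle or compound at 2.5 and 5 μM. Luciferase activity was measured in triplicate.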

For assay [8], the system named is PC-3. Kind of assay: Effect on in Maspin expression in human PC3 cells deficient in wild type androgen receptor at 2.5 uM by luciferase reporter gene assay. The assay is classed as functional, cell-based. The procedure, abridged: as §3
Assay [9] has as its target T1, Androgen receptor (Homo sapiens). The experiment in a line: Antagonist activity at androgen receptor in human PC3 cells assessed as increase in Maspin promoter activity at 5 uM by luciferase reporter gene assay. The class given is functional, cell-based. To be noted: PC-3. The procedure, abridged:
as §3

For assay [10] the target is unchanged. The experiment in a line: Antagonist activity at androgen receptor in human LNCaP cells assessed as increase in Maspin protein expression at 1 to 5 uM incubated for 24 hrs by Western blotting.
For assay [11], the system named is PC-3. Kind of assay: Effect on in Maspin expression in human PC3 cells deficient in wild type androgen receptor at 5 uM by luciferase reporter gene assay. The class given is functional, cell-based. An outline of the steps: as §3
Assay [12] relates to LNCaP. The experiment in a line: Induction of apoptosis in human LNCAP cells assessed as PARP cleavage activation incubated for 24 hrs by Western blotting. The assay is classed as functional, cell-based. The procedure, abridged:
as §2

The test system of assay [13] is LNCaP. Kind of assay: Reduction in androgen receptor protein expression in human LNCAP cells incubated for 24 hrs by Western blotting. The class given is functional, cell-based. An outline of the steps:
as §2

The target in assay [14] is T1, Androgen receptor (Homo sapiens). The experiment in a line: Antagonist activity at androgen receptor in human LNCaP cells assessed as increase in Maspin promoter activity by luciferase reporter gene assay. The class given is functional, cell-based. The procedure, abridged:
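LNCaP cells carrying a maspin promoter-luciferase reporter were treated with compound and read by luciferase activity, in triplicate.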

The subject of assay [15] is PC-3. The experiment in a line: Antagonist activity at androgen receptor ARv7 mutant lacking ligand binding domain expressed in human PC3 cells assessed as reduction in DHT-induced receptor transactivation at 1 uM by luciferase reporter gene assay. The class given is cell-based. The procedure, abridged:
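AR-v7 (lacks LBD), MMTV-Luc and pRL-TK (Renilla) plasmids transiently transfected into PC-3 cells; cells treated with DMSO vehicle, 0.1 nM DHT, or test compound at 1 μM; transactivation read as luciferase activity (relative luciferase units).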

The structures appear in SMILES notation. pIC50: −log10 of the molar value. Active and inactive are the calls of the source. The calls are words filed in the database; no cut-off is given here.

In general, pIC50 refers to −log10 of the IC50, conventionally taken in molar units. Read a high pIC50 as a low IC50. On to `Cc1coc2c1C(=O)C(=O)c1c-2ccc2c1CC(C)CC2` (stereo unspecified), for which the pIC50 in [1] was 6.52; in assay [2], 5.09; in assay [3], 5.72; in assay [4], 5.77.
For `Cc1coc2c1C(=O)C(=O)c1c-2ccc2c1CCC2(C)C`, in that order: 6.40, 5.12, 5.62 and 6.00.
As for `Cc1coc2c1C(=O)C(=O)c1c-2ccc2c1CCC(C)(C)C2`, the pIC50 in [1] is 6.30; in [2] it was 5.06; in assay [3], 6.05; in [4], 6.15. The Activity result in assay [5], in assay [6], in [12], in assay [13] and in assay [14] was “Dose-dependent effect” in each case. The outcome in [7], in [9] and in [10] was Active. For the same compound, the outcome in assay [8] and in [11] was inactive.
As for `Cc1coc2c1C(=O)C(=O)c1c-2ccc2c1CCCCC2`, the pIC50 in assay [1] is 5.74; in assay [2], less than 4.70; in assay [3], 5.20; in assay [4], 5.44.
In the case of `Cc1coc2c1C(=O)C(=O)c1c-2ccc2c1COCC2`, the pIC50 in assay [1] is 7.00; in [2] it was 5.82; in assay [3] it was 5.68; in assay [4], 5.62.
For the compound `CC(O)(CS(=O)(=O)c1ccc(F)cc1)C(=O)Nc1ccc(C#N)c(C(F)(F)F)c1` (stereo unspecified), the outcome in [15] was inactive.
Turning to `Cc1coc2c1C(=O)C(=O)c1c-2ccc2c1CCCC2C` (stereo unspecified), the pIC50 in assay [1] was 6.40; in assay [2], 4.93; in assay [3], 5.92; in assay [4], 5.92.
As for `Cc1coc2c1C(=O)C(=O)c1c-2ccc2c1CC(C)(C)CC2`, the pIC50 is 5.92 in assay [1], 5.49 in [2], 5.44 in assay [3] and 5.49 in assay [4]. Also, the Activity entry in [5] and in assay [14] was “Dose-dependent effect” in each case.
Consider `Cc1coc2c1C(=O)C(=O)c1c-2ccc2c1CCC(C)C2` (stereo unspecified), for which the pIC50 is 6.15 in assay [1], less than 4.70 in assay [2], 5.60 in assay [3] and 5.46 in [4].
As to `Cc1coc2c1C(=O)C(=O)c1c-2ccc2c1CCCC2`, the pIC50 was 7.00 in assay [1], 4.87 in assay [2], 5.92 in [3] and 6.22 in assay [4]. The Activity result in assay [5] and in assay [14] was “Dose-dependent effect” each time.
